Screening data (PubChem BioAssay)
Only some compounds are listed: those with a hit (about 1.8% of all), similar ones and a draw of the others.
SUMO1-SIM PPI: alters human SUMO1 binding to SIM partners; P63165; SUMO1 binding to a labelled peptide, TR-FRET, 1 h; inhibition, % at 20 µM; actives 0.33% (n = 360,000); AID 602429; in the data active = inhibition above about 37%
Target sequence (P63165 whole entry, looked up): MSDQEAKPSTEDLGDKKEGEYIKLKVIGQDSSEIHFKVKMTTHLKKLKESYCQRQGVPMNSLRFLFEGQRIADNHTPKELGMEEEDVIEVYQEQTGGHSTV
HKDC1 inh: HKDC1 (human) hexokinase inhibition | Q2TB90 | recombinant HKDC1, G6PDH/diaphorase resazurin coupled fluorescence | inhibition, % at 20 µM | actives 0.16% (n = 340,000) | AID 493160;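 active = inhibition above about 35% when tested at 20 µM, limit read from the data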;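 note: plate controls were DMSO wells with enzyme for no effect and DMSO wells lacking enzyme for full effect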
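Incubation: 90 min at room temperature in dark / Material: recombinant HKDC1 (HK5) hexokinase enzyme, produced in-house / Quantity: enzyme 5 µg/mL final / Compound: one dose of 20 µM, 1% DMSO / Reagent: glucose and ATP substrates / Buffer or medium: Tris pH 8.0 buffer with MgCl2, Tween-20, BSA, BME / Technique: resorufin fluorescence at 613 nm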
Scp1 inh: Scp-1 (human) phosphatase inhibition | Q9GZU7 | Recombinant Scp1, phosphopeptide, malachite green phosphate absorbance | inhibition, % at 20 µM | actives 0.88% (n = 340,000);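 active = inhibition above about 50% at 20 µM, limit read from the data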;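 note: plate controls were DMSO wells with enzyme for no effect and wells lacking enzyme for full effect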
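System: truncated SCP-1 phosphatase (76-261aa); medium: Tris acetate buffer pH 5.5 with MgCl2 and Tween-20; incubation: 45 min room-temperature reaction, 5 min colour, 30 min stabiliser; compound: single 20 µM dose, 1% DMSO; reagent: Phosphorylated 17-residue peptide substrate; read-out: % inhibition at 20 µM; technique: colorimetric free-phosphate detection, absorbance 630 nm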
LMPTP block: blocks human LMPTP phosphatase. inhibition, % at 20 µM. AID 651560. P24666. recombinant LMPTP-A, OMFP fluorogenic substrate, fluorescence intensity. actives 0.22% (n = 360,000);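 active = compounds that cut the enzyme signal by at least half of the control window in the single-dose screen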;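 note: plate controls were DMSO wells with enzyme plus substrate for no effect and substrate without enzyme for full effect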
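Buffer or medium: Bis-Tris pH 6.0, DTT, detergent; Assay system: LMPTP-A enzyme; Quantity: 0.625 nM enzyme; Detection: endpoint fluorescence intensity; Times: 50 min dark incubation at room temperature; Controls: substrate-only low control, DMSO enzyme-plus-substrate high control; Doses: single 20 µM dose; Read-out: percent inhibition versus substrate-only and uninhibited controls; Reagent: 400 µM OMFP.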
DNMT1 block: blocks human DNA methyltransferase DNMT1 | P26358 | inhibition (reported as % activation of signal), % at 10 µM | actives 0.83% (n = 360,000) | DNMT1 molecular beacon, Hinp1I cleavage, fluorescence; in the data active = inhibition above about 50%
STEP block: STEP (human) phosphatase inhibition; P54829; AID 588621; inhibition, % at 20 µM; recombinant STEP, OMFP fluorogenic substrate, fluorescence; actives 0.25% (n = 360,000);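 active = inhibition at 20 µM, scaled per plate between control wells, above about 37%, limit read from the data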;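 note: 0% = DMSO with enzyme and substrate and 100% = substrate only without enzyme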
Target sequence (P54829 whole entry, looked up): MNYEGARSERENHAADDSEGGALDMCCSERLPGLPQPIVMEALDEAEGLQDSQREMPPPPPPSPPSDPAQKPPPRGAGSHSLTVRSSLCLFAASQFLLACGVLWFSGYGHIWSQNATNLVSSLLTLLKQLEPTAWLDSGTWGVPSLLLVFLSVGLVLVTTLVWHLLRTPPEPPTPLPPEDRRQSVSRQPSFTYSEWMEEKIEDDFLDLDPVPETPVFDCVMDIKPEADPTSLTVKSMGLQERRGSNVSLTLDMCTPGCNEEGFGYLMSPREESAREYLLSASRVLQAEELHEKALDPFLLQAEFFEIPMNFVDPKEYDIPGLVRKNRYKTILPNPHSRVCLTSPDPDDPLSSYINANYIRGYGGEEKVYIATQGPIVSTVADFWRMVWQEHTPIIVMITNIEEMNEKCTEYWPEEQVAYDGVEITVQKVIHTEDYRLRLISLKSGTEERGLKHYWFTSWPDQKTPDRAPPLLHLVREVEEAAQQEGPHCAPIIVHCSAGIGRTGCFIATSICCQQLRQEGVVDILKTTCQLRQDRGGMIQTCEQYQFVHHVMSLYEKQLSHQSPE
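Assay system: isolated STEP enzyme. Buffer or medium: pH 6.0 Bis-Tris with DTT and Tween 20. Also added: fluorogenic phosphatase substrate OMFP at 25 µM final. Dosing: 20 µM, 1% DMSO. Timing: 20 min reaction, room temperature, in the dark. Measured by: fluorescence intensity, excitation 480 nm, emission 540 nm. Evaluation: normalized % inhibition.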
An asterisk follows results filed as active; . = not tested or not shown.

SMILES	SUMO1-SIM PPI	HKDC1 inh	Scp1 inh	LMPTP block	DNMT1 block	STEP block
COC(=O)c1c[nH]c2c1-c1cc(C(=O)OCc3ccccc3)n(S(=O)(=O)c3ccc(C)cc3)c1C(=O)C2=O	-1	26	5	60*	96*	5
Cc1cccc(N2C(=O)c3cccc4c(N)ccc(c34)C2=O)c1	-107	5	0	-8	75*	-115
CCS(=O)(=O)c1ccc(-c2cccc(NC(=O)COc3ccc(Cl)cc3)c2)nn1	-3	-5	8	3	5	0
O=C(Nc1cccc(NC(=O)c2ccc(-c3ccc(Br)cc3)o2)c1)c1ccco1	44*	4	-9	5	-14	1
COc1ccccc1CNC(=O)COC(=O)C1CCN(S(=O)(=O)c2c(Cl)cccc2Cl)CC1	-4	6	-3	1	-4	0
COc1ccc(COC[C@H](C)[C@H](O)[C@@H](C)[C@H]2OC(=O)[C@@H]2C)cc1	38*	-7	-4	-1	-2	-1
O=C1NN=C(CSc2n[nH]c(=S)s2)CS1	50*	8	28	0	4	-1
O=C(COc1ccc2c3c(c(=O)oc2c1)CCC3)Nc1ccccn1	51*	0	-11	0	-14	3
Cn1ncc(Cl)c1C(=O)Nc1cccc(Cl)c1	-2	-4	-10	-1	-9	2
N#CC1(Nc2ccc([N+](=O)[O-])cc2)CCCC1	-20	6	1	-2	4	2
CSc1ccc(/C=N/Nc2cccc(C(=O)O)c2)cc1	70*	5	81*	14	105*	60*
CCN1/C(=C/c2ccc3cc(C)ccc3[n+]2CC)Sc2cc(C)ccc21	-75	-1	34	50*	9	4
Cc1cc(/C=N/NC(N)=S)c(O)c(/C=N/NC(N)=S)c1	-7	-15	12	1	53*	-1
CC(C)(C)N1C(=O)Cc2c1nc(N)c1c(N)nc(N3CCCCC3CO)c(C#N)c21 (stereo not drawn)	50*	25	9	28	6	12
O=C(O)CN1C(=O)/C(=C\c2cc(Br)ccc2OCc2ccc([N+](=O)[O-])cc2)SC1=S	25	25	50	26	56*	24
COc1cc(OC)c(CNC2CCCCCC2)cc1Br	0	-9	-6	-3	3	-1
Fc1ccccc1NC(=S)NCCc1cccc(Cl)c1	2	0	-10	2	0	0
O=C(O)c1ccc2c(c1)[C@@H]1C=CC[C@@H]1[C@H](c1ccccn1)N2	34	10	47	2	111*	31
CCN(CC)S(=O)(=O)c1ccc(N2CCOCC2)c(NC(=O)c2cnccn2)c1	4	-4	0	0	4	2
Cc1ccc(S(=O)(=O)N(C(=O)c2ccncc2)c2ccc(OC(=O)c3ccncc3)c3ccccc23)c(C)c1	5	38*	60*	3	-25	1
C=CCn1c2ccccc2c(=O)c2cc(C#Cc3cc(OC)cc(OC)c3)ccc21	-90	6	52*	6	-2	0
O=C(CCn1c(=S)[nH]c2cc3c(cc2c1=O)OCO3)NCc1ccccc1Cl	-7	4	4	3	41	2
CCS(=O)(=O)c1nc(S(=O)(=O)c2ccc(Cl)cc2)c(NCCN2CCOCC2)s1	5	-3	-5	-1	4	-1
Cc1ccccc1N=Nc1ccc(O)c2ncccc12	-7	-25	0	-1	71*	4
N#Cc1c(SCC(=O)Nc2nc3ccccc3s2)sc2c(O)cc(=O)[nH]c12	30	28	61*	64*	91*	12
SMILES	SUMO1-SIM PPI	HKDC1 inh	Scp1 inh	LMPTP block	DNMT1 block	STEP block
COc1cc(C(=O)C(=O)c2ccc(OC)c(OC)c2)ccc1O	38*	-3	-18	-1	8	1
CC(C)C(=O)Nc1ncc(Cc2cccc(Cl)c2)s1	0	0	-6	1	0	10
Cc1cc(O)ccc1C1(c2ccc(O)cc2C)OC(=O)c2ccccc21	-2	3	-22	2	-10	-3
Nc1nc(NCCOCCO)nc(N2CCCCCC2)c1[N+](=O)[O-]	-1	-1	-3	2	-2	4
COc1ccc(OC)c(S(=O)(=O)NC(=O)C2(C)CCN2C(=O)Cc2ccccc2)c1 (stereo not drawn)	1	.	.	-1	4	-1
COc1ccc(NS(=O)(=O)c2cccc(C(=O)NNC(=O)NCCCl)c2)cc1	1	-5	-4	0	1	-1
Cc1cc(C=C2C(=O)c3ccccc3C2=O)c(C)n1C	52*	-4	-5	3	-11	-1
CC(OC(=O)c1ccccc1C(=O)N(C)c1ccccc1)C(=O)Nc1ccc(C(N)=O)cc1 (stereo not drawn)	24	-3	-7	0	1	1
Cc1nc2ccc3nc(NC(=O)c4ccco4)sc3c2s1	54*	7	25	0	6	4
CN(C)CCCn1c(=S)[nH]c2ccccc2c1=O	0	-11	3	-1	-1	-2
CCC(C)(C)C1CCC2(CC1)NC(=O)N(CC(=O)N(C)Cc1ccc(OC(F)F)cc1)C2=O (stereo not drawn)	3	-9	-7	0	-3	0
CCCNC(=O)c1cc(C2CCCCN2C(=O)c2ccc3c(c2)CCO3)on1 (stereo not drawn)	-1	.	.	-3	5	-2
CCC(=O)Nc1ccc(C(=O)COC(=O)c2nc3nccc(C)n3n2)cc1	25	6	72*	46	109*	5
CCOC(=O)N1CCN(C(=O)CN(C)S(=O)(=O)c2ccc(F)cc2)CC1	0	-5	-5	-1	4	-4
COc1ccc(NC(=O)N(C)C[C@H]2Oc3ccc(NS(=O)(=O)c4cn(C)cn4)cc3C(=O)N([C@H](C)CO)C[C@@H]2C)cc1	1	-5	4	-2	5	-1
O=C(Nc1c2ccccc2nc2ccccc12)C(Cl)(Cl)Cl	-9	8	3	11	51*	3
O=C1c2nc3ccccn3c2C(=O)N1Cc1ccccc1	39*	-6	-3	1	-11	2
Cc1cccc(Cn2ccc(NC(=O)c3ccc4c(c3)OCO4)n2)c1	1	0	-2	0	-3	1
CC(=O)c1c(C)[nH]c(C(=O)OCC(=O)c2ccc3c(c2)NC(=O)CO3)c1C	65*	-2	-9	2	-3	-1
